Screens (PubChem BioAssay)
Ecoli WT expand – E. coli BW25113 growth inhibition, expanded screen; OD600 absorbance; growth inhibition, % at 100 µM; 0.15% of 98,000 active; AID 710;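 active = growth inhibition above about 50% at one test dose, limit read from the data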;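 also: growth measured after 20 h incubation at 37 °C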
tolC growth inh – growth inhibitors of E. coli BW25113 tolC mutant; OD615; growth inhibition, % at 10 µM (by protocol); 2.2% of 65,000 active; AID 573;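 active = growth inhibition at or above a cutoff equal to the mean over every tested compound plus 3 SD, cut at about 60% in these data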;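 also: growth measured after 20 h incubation at 37 °C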
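Test system: E. coli BW25113 ΔtolC::kan bacteria | Medium: Kanamycin-containing LB broth (50 µg/mL) | Dosing: One dose of 10 µM final | Times: 20 h incubation with compound, 37 °C | Detection: Optical density read at 615 nm | Read-out basis: Percent growth inhibition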
PostGolgi yeast – growth inhibition of a yeast mutant, post-Golgi transport screen | post-Golgi transport phenotypic cell assay | inhibition, % at 10 µM | 0.9% of 98,000 active | AID 739;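 also: yeast cells grown in 1536-well plates; yeast grown about 18 h at 30C before absorbance read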
Her2 expr inh – lowers expression of human Her2 kinase; P04626; SKBR-3 HER2 protein level, AlphaScreen, 18-24 h; stronger effect = lower value; HER2 level % of control, % at 10 µM; 0.69% of 65,000 active; AID 645;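 active = HER2 level under 5% of the carrier-only control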;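 also: lower value means stronger loss of Her2 protein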
PostGolgi ctrl – yeast control strain growth, post-Golgi counter-screen; inhibition, % at 10 µM; efflux-deficient yeast background strain, growth absorbance A615, 16 h; 5% of 98,000 active; AID 738
A number is an active result; . = inactive; / = no result given. Sampled rows, rich in hits. Any-hit rate of the full collection: about 6.6%. Rule as the data show it, unless noted: active = inhibition above about 30%; inactive = the rest.

SMILES	Ecoli WT expand	tolC growth inh	PostGolgi yeast	Her2 expr inh	PostGolgi ctrl
CC(=O)Nc1nnc(-c2ccc3c(c2)CCCC3)o1	.	.	.	.	.
Clc1ccccc1CSc1nnc(-c2ccccn2)n1Cc1ccco1	.	91	.	.	.
O=C(c1ccccc1)n1nc(-c2ccccc2)nc1NCc1ccco1	.	.	.	.	.
CC(C)C(c1nnnn1C(C)(C)C)N1CCN(c2cccc(Cl)c2)CC1 (configuration not stated)	.	.	.	.	90
Cc1cc(C)c2cc(CN(Cc3cccnc3)C(=O)c3ccc(F)cc3)c(Cl)nc2c1	.	/	.	/	.
O=C1NCC(O)=C1C=NC12CC3CC(CC(C3)C1)C2	.	.	.	.	.
CCn1c(SC(C)C(=O)NC2CCCc3ccccc32)nnc1-c1cccs1 (configuration not stated)	.	/	.	/	.
CCOC(=O)N1CCN(C(=O)CCSCCc2ccncc2)CC1	.	.	.	.	.
Cc1onc(-c2ccccc2)c1C(=O)N1CCc2ccccc21	.	.	.	.	.
COc1ccccc1S(=O)(=O)Cc1ccc(C(=O)NC(C)c2ccc3c(c2)OCCO3)o1 (configuration not stated)	.	.	.	.	.
CC1CN(S(=O)(=O)c2ccc(C(=O)Nc3nnc(-c4ccc5c(c4)CCCC5)o3)cc2)CC(C)O1 (configuration not stated)	.	96.7	.	.	.
O=C(CSc1nc(Nc2ccccc2)nc(N2CCOCC2)n1)N1CCc2ccccc21	.	.	.	.	53.6
O=C(Nc1nc2cc(Cl)ccc2s1)C1CCCN(S(=O)(=O)c2cccc3cccnc23)C1 (configuration not stated)	.	/	.	/	36
CC(C)CCN=Cc1c(O)n(-c2ccccc2)c(=O)c2ccccc12	.	/	.	/	39
O=[N+]([O-])c1cccnc1N1CCC(c2cc(-c3ccc(Cl)cc3)n[nH]2)CC1	.	/	.	/	69
CCCCN(CCCC)C(=S)N/N=C/c1c(C)[nH]n(-c2ccccc2)c1=O	.	/	.	/	.
CCS(=O)(=O)N1CCN(c2ccc([N+](=O)[O-])c(NCc3ccccc3)c2)CC1	.	/	.	/	.
Fc1ccc(Cn2nnc(-c3ccc(CN4CCOCC4)cc3)n2)cc1	.	.	89	.	31
O=C(c1ccco1)N1CCN(c2ncnc3scc(-c4ccccc4)c23)CC1	.	/	.	/	.
CCOC(=O)SC1=N/C(=C\c2ccc(N(C)C)cc2)C(=O)S1	.	.	.	.	.
CC#CCCCC(=O)Nc1cc(OC)nc(OC)n1	.	.	.	-24.5	.
COc1cccc(Nc2nc(N)nc(-c3oc4ccccc4c3C)n2)c1	.	/	.	/	77
Cc1ccc(-n2c(C)cc(C(=O)CSc3nnnn3C)c2C)cc1	.	.	.	.	.
Cc1cc(N)n2ncc(-c3cccc(Br)c3)c2n1	.	.	.	.	33.1
CCOc1ccc2nc(NC(=O)C(NS(=O)(=O)c3cccc4nsnc34)C(C)C)sc2c1 (configuration not stated)	.	/	.	/	.
SMILES	Ecoli WT expand	tolC growth inh	PostGolgi yeast	Her2 expr inh	PostGolgi ctrl
O=S(=O)(c1ccccc1)n1nc(-c2ccccc2)nc1NCc1ccco1	.	.	.	.	36.2
Cc1cc(C)n2c(SCc3cccs3)nnc2n1	.	.	.	.	37.4
O=C(Nc1ccccc1)c1nnsc1S(=O)c1ccc(Cl)cc1 (configuration not stated)	.	/	105	/	102
O=S(=O)(c1ccc(Oc2ccc(Br)cc2F)nc1)N1CCCCC1	.	.	.	.	36.5
COc1cc(NC(=O)CCC(=O)O)nc(OC)n1	.	/	.	/	.
N#CC1=C(N)N(c2ccccc2)C(c2ccccc2)C1(C#N)C#N (configuration not stated)	.	.	.	.	.
COC(=O)c1ccc(Oc2nc(C(N)=O)cc(-c3ccccc3)n2)cc1	.	/	.	/	.
CS(=O)(=O)Nc1cccc2cccnc12	.	.	.	.	.
CCN(CC)C(=O)C(=O)c1cccn1-c1ccccc1C#N	.	/	.	/	.
CSc1nnc(-c2ccccc2)n1C	.	.	.	.	31
COc1ccc(NC(=O)CN2CCN(C3c4ccccc4-c4ccccc43)CC2)c(OC)c1	.	.	.	.	68
Cc1ccc(C2c3c(-c4ccccc4O)n[nH]c3C(=O)N2Cc2ccncc2)cc1 (configuration not stated)	.	68.8	.	.	.
c1coc(CNc2nc3ccccc3n2CCN2CCOCC2)c1	.	.	.	.	.
CCC(C)c1ccc(O)c(NC(=O)c2cncc(Br)c2)c1 (configuration not stated)	.	.	.	.	.
COC(=O)CCC(=O)NNC(=O)CCCOc1ccc(Cl)cc1Cl	.	/	.	/	.
CCCn1nc(NS(C)(=O)=O)c2cc3cccc(C)c3nc21	.	.	.	.	36
